Columns and labels:
[1] = target: T1, Cyclooxygenase (Rattus norvegicus) (UniProt P35355+Q63921); assay: Inhibition of Prostaglandin G/H synthase in rat polymorphonuclear leukocytes; format: cell-based; parameters: concentration or dose not given beside the values; conditions: concentration not given here
In short: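 Homogenate of glycogen-elicited rat peritoneal PMNs in 0.1 M Tris-HCl pH 8.2 with 10 μM NDGA, preincubated 5 min at 37 °C with compound (≤0.1% DMSO). [14C]arachidonic acid (8 μM) added with 4 mM glutathione and epinephrine; 10 min reaction. TxB2 and PGF2α separated by TLC and counted.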

[2] = target: T2, Polyunsaturated fatty acid 5-lipoxygenase (Rattus norvegicus, UniProt P12527); assay: In vitro inhibition of rat polymorphonuclear leukocyte 5-lipoxygenase
T2 sequence (P12527 whole entry): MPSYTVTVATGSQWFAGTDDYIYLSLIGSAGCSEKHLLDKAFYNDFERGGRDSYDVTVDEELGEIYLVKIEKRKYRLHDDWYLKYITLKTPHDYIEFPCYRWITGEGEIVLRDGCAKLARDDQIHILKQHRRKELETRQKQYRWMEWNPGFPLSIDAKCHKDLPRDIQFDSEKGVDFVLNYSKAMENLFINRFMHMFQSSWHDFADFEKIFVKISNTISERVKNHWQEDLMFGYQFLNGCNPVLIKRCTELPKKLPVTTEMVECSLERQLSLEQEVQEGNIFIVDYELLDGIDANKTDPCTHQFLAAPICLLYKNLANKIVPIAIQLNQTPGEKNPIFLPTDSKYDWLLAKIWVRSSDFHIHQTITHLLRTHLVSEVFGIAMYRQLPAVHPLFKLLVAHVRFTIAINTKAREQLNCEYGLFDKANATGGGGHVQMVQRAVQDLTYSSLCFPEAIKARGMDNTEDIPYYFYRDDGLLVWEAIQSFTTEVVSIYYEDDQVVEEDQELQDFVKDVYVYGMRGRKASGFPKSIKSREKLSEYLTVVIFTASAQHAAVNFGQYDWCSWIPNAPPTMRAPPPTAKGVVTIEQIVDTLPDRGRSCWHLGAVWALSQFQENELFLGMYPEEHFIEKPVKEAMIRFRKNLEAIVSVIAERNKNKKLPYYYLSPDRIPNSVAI
In short: (§1)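 Intact glycogen-elicited peritoneal PMNs pooled from 4–5 Sprague-Dawley rats (250 g), preincubated 5 min at 30 °C with compound in DMSO (≤0.1% final) plus 1 μM indomethacin. Challenge with [14C]arachidonic acid (4 μM) and A23187 (0.8 μM) for 3 min. Extraction, TLC, 5-HETE by scintillation counting.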

[3] = tested on: Cavia porcellus; assay: In vivo inhibitory activity against guinea pig systemic anaphylaxis when administered a compound dose (200 mg/kg) perorally; format: functional; conditions: po
In short: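 Male Hartley guinea pigs sensitised ip with ovalbumin (2.7 mg/kg) plus LPS adjuvant, then challenged 2 weeks later with 1% ovalbumin aerosol for 30 s. Pretreated with pyrilamine, indomethacin and propranolol 20 min before challenge. Compound given in PEG 400 1 h before challenge.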

[4] = tested on: Mus musculus; assay: In vivo inhibition of mouse ear inflammation; format: functional; parameters: concentration or dose not given beside the values
In short: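 Compound or ethanol vehicle applied topically to one ear of male DBA/2J mice 60 min before arachidonic acid (2 mg/ear). […] Groups of 5 mice.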

[5] = target: T3, Polyunsaturated fatty acid 5-lipoxygenase (Homo sapiens, UniProt P09917); assay: In vitro inhibition of polymorphonuclear leukocyte derived human 5-lipoxygenase
T3 sequence (P09917 whole entry): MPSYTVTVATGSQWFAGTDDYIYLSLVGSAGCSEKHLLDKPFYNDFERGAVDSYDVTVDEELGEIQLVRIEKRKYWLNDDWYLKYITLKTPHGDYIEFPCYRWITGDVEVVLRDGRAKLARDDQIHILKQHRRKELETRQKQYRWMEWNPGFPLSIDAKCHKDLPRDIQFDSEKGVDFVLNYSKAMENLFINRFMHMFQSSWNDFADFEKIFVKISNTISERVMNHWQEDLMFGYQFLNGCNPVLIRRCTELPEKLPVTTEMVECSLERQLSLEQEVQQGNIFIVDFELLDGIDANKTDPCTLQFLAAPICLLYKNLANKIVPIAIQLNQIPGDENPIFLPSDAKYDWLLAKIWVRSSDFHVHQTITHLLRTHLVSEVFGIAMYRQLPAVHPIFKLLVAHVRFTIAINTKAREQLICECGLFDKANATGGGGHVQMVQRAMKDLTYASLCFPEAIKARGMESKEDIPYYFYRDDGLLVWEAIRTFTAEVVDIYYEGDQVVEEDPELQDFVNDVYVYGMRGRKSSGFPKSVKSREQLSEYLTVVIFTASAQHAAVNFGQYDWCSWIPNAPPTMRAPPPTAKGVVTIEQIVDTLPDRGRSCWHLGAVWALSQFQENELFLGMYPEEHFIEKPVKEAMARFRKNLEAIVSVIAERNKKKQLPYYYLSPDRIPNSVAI
In short: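 PMNs from venous blood of healthy volunteers, isolated by dextran sedimentation and Percoll gradient (>90% pure) and held in Ca/Mg PBS with 1 mg/mL glucose and 1 μM indomethacin. Challenged with calcium ionophore and [14C]arachidonic acid for 3 min. 5-HETE measured by TLC and scintillation counting; IC50 read graphically.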

[6] = target: T4, Arachidonate 12-lipoxygenase (Rattus norvegicus) (UniProt Q02759); assay: In vitro inhibitory activity against rat platelet 12-lipoxygenase at 100 uM
T4 sequence (whole entry): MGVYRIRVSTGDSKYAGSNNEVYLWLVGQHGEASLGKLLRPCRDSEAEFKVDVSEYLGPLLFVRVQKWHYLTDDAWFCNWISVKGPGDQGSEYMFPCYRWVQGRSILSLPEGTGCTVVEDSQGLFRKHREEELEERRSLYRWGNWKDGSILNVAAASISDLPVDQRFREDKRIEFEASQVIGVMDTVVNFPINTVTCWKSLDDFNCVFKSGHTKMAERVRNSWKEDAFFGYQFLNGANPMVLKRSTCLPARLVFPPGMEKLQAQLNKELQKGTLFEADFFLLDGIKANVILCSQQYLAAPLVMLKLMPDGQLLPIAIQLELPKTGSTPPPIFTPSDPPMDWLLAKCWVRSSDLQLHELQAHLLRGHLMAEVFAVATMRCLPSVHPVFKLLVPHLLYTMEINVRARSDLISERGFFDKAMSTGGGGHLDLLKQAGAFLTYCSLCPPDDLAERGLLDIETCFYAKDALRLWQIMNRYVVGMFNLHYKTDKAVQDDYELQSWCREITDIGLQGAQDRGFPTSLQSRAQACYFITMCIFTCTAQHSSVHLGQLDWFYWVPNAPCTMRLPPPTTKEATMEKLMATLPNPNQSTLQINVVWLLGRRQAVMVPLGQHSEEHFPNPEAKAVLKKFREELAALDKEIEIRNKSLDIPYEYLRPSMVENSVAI
In short: (§2)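 Cell-free cytosolic 12-lipoxygenase from Sprague-Dawley rat platelets (0.4 mg/mL), preincubated 5 min at 30 °C with compound in DMSO (≤0.1% final), 25 mM Tris pH 7.4, 1 μM indomethacin, 100 μM glutathione; reaction started with 6 μM [14C]arachidonic acid and quenched with citric acid/NDGA after 3 min. 12-HETE isolated by TLC and counted by scintillation; % inhibition, duplicate.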

[7] = target: T5, Polyunsaturated fatty acid 5-lipoxygenase (Rattus norvegicus) (UniProt P12527); assay: In vitro inhibitory activity against polymorphonuclear leukocyte 5-lipoxygenase in rat cell at 1 uM; in short: as §1
T5 sequence (whole entry): T2 sequence (P12527 whole entry)

[8] = target: T1, Cyclooxygenase (Rattus norvegicus); assay: In vitro inhibitory activity against rat polymorphonuclear leukocyte Prostaglandin G/H synthase at 100 uM; format: protein assay
In short: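 Glycogen-elicited peritoneal PMNs from Sprague-Dawley rats were homogenized at 0 °C in 0.1 M Tris-HCl pH 8.2 with 10 μM NDGA. Compound (DMSO ≤0.1%) was preincubated 5 min at 37 °C, then 8 μM [14C]arachidonic acid with 4 mM glutathione and epinephrine was added for 10 min. TxB2 and PGF2α were measured by TLC and scintillation counting.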

[9] = target: T5, Polyunsaturated fatty acid 5-lipoxygenase (Rattus norvegicus); assay: In vitro inhibitory activity against polymorphonuclear leukocyte 5-lipoxygenase in rat cell at 10 uM; in short: as §1
[10] = target: T4, Arachidonate 12-lipoxygenase (Rattus norvegicus); assay: In vitro inhibitory activity against rat platelet 12-lipoxygenase at 10 uM; in short: as §2
[11] = target: T6, Polyunsaturated fatty acid 5-lipoxygenase (Homo sapiens) (UniProt P09917); assay: In vitro inhibitory activity against polymorphonuclear leukocyte 5-lipoxygenase in human cell at 10 uM
T6 sequence (whole entry): T3 sequence (P09917 whole entry)
In short: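 Human PMNs from venous blood of a healthy volunteer (EDTA) were purified by dextran sedimentation, a Percoll gradient and NH4Cl red-cell lysis (>90% pure). They were held in Ca/Mg PBS with 1 mg/mL glucose and 1 μM indomethacin, then challenged with A23187 (0.8 μM) and [14C]arachidonic acid (4 μM) for 3 min. 5-HETE was measured by TLC and scintillation counting.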

Structure (SMILES)	inhibition [1] [%]	IC50 [2] [nM]	inhibition in vivo at 200 mg/kg [3] [%]	Inhibition [4] [%]	IC50 [5] [nM]	inhibition [6] [%]	inhibition [7] [%]	inhibition [8] [%]	inhibition [9] [%]	inhibition [10] [%]	inhibition [11] [%]
O=C(CCCc1ccccc1)N(O)Cc1ccccc1	18	150	0	51	130						
CCC(Cc1ccccc1)N(O)C(=O)Cc1ccc(OCc2ccccc2)cc1 (stereo unspecified)	44	2500		38	3000	< 10					
CCOC(=O)CCCN(O)C(=O)CCCc1ccccc1	44	300		54	500						
O=C(Cc1ccc(OCc2ccccc2)cc1)NO	16						3				
O=C(CCOc1ccccc1)N(O)CCc1ccccc1		250			300			18			
COc1ccc(CCCC(=O)N(O)CCc2ccccc2)cc1		120	0	64	250						
CC(C(=O)N(O)CCc1ccccc1)c1cccc(OCc2ccccc2)c1 (stereo unspecified)	< 10	300			100						
CN(O)C(=O)Cc1cccc(OCc2ccc3ccccc3n2)c1		80		68	1000			30			
O=C(CCCCc1ccccc1)N(O)Cc1ccccc1	50	50		52	150						
O=C(CCc1ccccc1)N(O)CCCc1ccccc1		100	0	67	100			15			
CN(O)C(=O)CCCCc1ccccc1	< 10	110	9	77	250						
O=C(O)CCCN(O)C(=O)CCCc1ccccc1	< 10			34		15			1		
COc1ccc(CCCC(=O)N(C)O)cc1	< 10	300	60	67	1300						
O=C(Cc1ccc(OCc2ccccc2)cc1)N(O)CCCc1ccccc1	< 10	500		12	600						
CC(C)Cc1ccc(C(C)C(=O)N(Cc2ccccc2)OCc2ccccc2)cc1 (stereo unspecified)	39								< 10	< 10	< 10
O=C(COc1ccccc1)N(O)CCc1ccccc1		1000			1200			65			
COc1ccc(CC(=O)N(O)CCc2ccccc2)cc1	48	1000		51	2500						
CC(C)Cc1ccc(C(C)C(=O)N(O)Cc2ccccc2)cc1 (stereo unspecified)		1000			2000			20			
